Published values collected from several papers.
Lines come from different studies, so protocols differ.
Target: Death-associated protein kinase 2 (DAPK2, Homo sapiens, UniProt Q9UIK4)

COc1ccnn2ncc(-c3ccnc(N(C)C)n3)c12 — remaining binding (binding; 1 µM): 91%
Cc1c(NC(=O)c2cc(C(N)=O)nc3cc(F)ccc23)c(C(F)(F)F)nn1Cc1ccc(C#N)cc1 — remaining binding (cell-free assay, competition with immobilised ligand; 1 µM): 99%
CN(C)c1nccc(-c2cnn3ncccc23)n1 — remaining binding (binding; 1 µM): 90%
C[C@@H](c1ccc(-n2cnc3c(N)ncnc32)cc1)N1CCc2nn(C)c(Cc3ccccc3)c2C1=O — remaining binding (binding, competition with immobilised ligand; 0.1 µM): 100%
CS(=O)(=O)N1CCCC(NC(=O)[C@H](CCC2CCCCC2)NC(=O)c2ccc(CNc3ncnc4c3nnn4-c3ccccc3)cc2)C1 (stereo partly shown) — remaining binding (cell-free assay, competition with immobilised ligand; 0.1 µM): 90%
COc1cnc(Nc2cccc(S(N)(=O)=O)c2)nc1N1CCN(c2ccccc2)CC1 — remaining binding (binding, competition with immobilised ligand; 1 µM): 78%
Cc1noc([C@H]2C[C@@H](c3ccc(C(F)(F)F)cc3)CN(C(=O)N3CCS(=O)(=O)C3)C2)n1 — remaining binding (cell-free assay, competition with immobilised ligand; 1 µM): 100%
CN(C)c1ncc(F)c(-c2cnn3ncccc23)n1 — remaining binding (binding; 1 µM): 69%
O=C(c1ccc(Nc2ncc(Cl)c(-c3ccc(Cl)s3)n2)cc1)N1CCC(N2CCCC2)CC1 — remaining binding (binding, competition with immobilised ligand; 1 µM): 29%
O=C(NCC1CCOCC1)c1n[nH]cc1NC(=O)c1c(F)cccc1F — remaining binding (binding, competition with immobilised ligand; 1 µM): 95%
FC(F)(F)Oc1cccc(-c2cnc3ccc(-c4ccncc4)nn23)c1 — remaining binding (cell-free assay, competition with immobilised ligand; 5 µM): 66%
N#CC1(c2ccccn2)CCN(Cc2cc(C(=O)N3CCCC3)c(=O)n3ccccc23)CC1 — remaining binding (cell-free assay, competition with immobilised ligand; 1 µM): 94%
CN(C)c1nccc(-c2cnc3ncccn23)n1 — remaining binding (binding; 1 µM): 89%
Cc1cc(-n2nc(Cc3cc(F)cc(C(F)(F)F)c3)nc2C)ccc1C(N)=O — remaining binding (cell-free assay, competition with immobilised ligand; 1 µM): 95%
Cc1cnn2ncc(-c3ccnc(N(C)C)n3)c2c1 — remaining binding (binding; 1 µM): 87%
Nc1c(C(=O)NCc2ccc(C(=O)NCCCC3CCCCC3)cc2)cnn1-c1ccccc1 — remaining binding (cell-free assay, competition with immobilised ligand; 0.1 µM): 100%
CN(CCCC(F)(F)F)c1nccc(-c2cnn3ncccc23)n1 — remaining binding (binding; 1 µM): 97%
C[C@H](NC(=O)c1cnc2n1[C@](C)(Cc1ccc(C#N)cc1)C(=O)N2c1cc(Cl)c(F)c(Cl)c1)C(=O)NC1(c2ccccn2)CC1 — remaining binding (cell-free assay, competition with immobilised ligand; 1 µM): 100%
O=C(NCCCN1CCOCC1)c1ccc(Nc2nccc(-c3cc4ccccc4s3)n2)cc1 — remaining binding (binding, competition with immobilised ligand; 1 µM): 18%
CCN1CCN(Cc2ccc(C(=O)Nc3ccc(C)c(Oc4ccc5c(c4)CC(=O)N5)c3)cc2C(F)(F)F)CC1 — remaining binding (binding, competition with immobilised ligand; 1 µM): 100%
C[C@H]1CCN(c2nccc(-c3cnn4ncccc34)n2)C1 — remaining binding (binding; 1 µM): 72%
O=C(c1ccc(Nc2ncc(Cl)c(-c3cc4ccccc4s3)n2)cc1)N1CCC(N2CCCC2)CC1 — remaining binding (binding, competition with immobilised ligand; 1 µM): 20%
